ChEMBL document CHEMBL1129543, “Synthesis and evaluation of N-(phenylacetyl)trifluoromethanesulfonamides as anticonvulsant agents” (J Med Chem, 1996)
Activity calls are given as the source filed them. No cut-off for these calls is given here.

How the values were obtained:
Rattus norvegicus [1] = organism: Rattus norvegicus; assay: Protective index (TD50/ED50) was determined against scMet induced seizure in rat.; format: functional
Outline: (§1)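 Oral dosing in 30% PEG 400: phase IV in mice (0.01 mL/g), phase VI in Sprague-Dawley rats (0.004 mL/g). ED50/TD50 found as in phase II, at the stated time of peak effect. MES current 50 mA in mice, 150 mA in rats. Toxicity by rotorod in mice; positional sense, gait and stance in rats. PI = TD50/ED50.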

Mus musculus [2] = organism: Mus musculus; assay: Time to peak toxicity was evaluated by Maximal electroshock seizure test in hours; format: functional
Mus musculus [3] = assay: Anti-seizure activity was evaluated by Subcutaneous pentylenetetrazole seizure test at dose 100 mg/kg after 4.0 hours; +++ denotes antiseizure activity; format: functional, organism-based; set-up: dose 100 mg/kg
Outline: (§2)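 Phase I screen in mice: ip dosing at 30, 100, 300 and 600 mg/kg in 30% PEG 400, read 0.5 h and 4 h after. Pentylenetetrazol given sc at CD97 (85 mg/kg). Protection means no clonic spasm of at least 5 s over 30 min. Scored ++++ to + for 30 to 600 mg/kg.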

Rattus norvegicus [4] = organism: Rattus norvegicus; assay: Protective index (TD50/ED50) was determined against MES induced seizure in rat.; format: functional; outline: as §1
Mus musculus [5] = assay: Anti-seizure activity was evaluated by Neurologic toxicity (rotarod test) at dose 600 mg/kg after 4.0 hours; + denotes neurotoxicity; format: functional, organism-based; set-up: dose 600 mg/kg
Outline: (§3)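 Phase I neurotoxicity in mice by rotorod ataxia test. Compound given ip at 30, 100, 300 or 600 mg/kg in 30% PEG 400, read 0.5 h and 4 h after. Scored ++++ to + for toxicity at 30 to 600 mg/kg; - means no toxicity.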

Mus musculus [6] = organism: Mus musculus; assay: Time to peak activity was evaluated by Maximal electroshock seizure test in hours; format: functional
Mus musculus [7] = assay: Anti-seizure activity was evaluated by Subcutaneous pentylenetetrazole seizure test at dose 600 mg/kg after 0.5 hours; + denotes neurotoxicity; format: functional, organism-based; set-up: dose 600 mg/kg; outline: as §2
Mus musculus [8] = assay: Median effective dose was evaluated by subcutaneous pentylenetetrazole seizure test through intraperitoneal administration; format: functional
Outline: (§4)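 Phase II in mice, ip dosing in 30% PEG 400. Groups of 6-12 mice per dose until at least three points fall in 10-90% protection. […] MES: 50 mA, 0.2 s corneal. scMet: pentylenetetrazol 85 mg/kg sc.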

Mus musculus [9] = assay: Median effective dose was evaluated by Maximal electroshock seizure test through intraperitoneal administration; format: functional; conditions: ip; outline: as §4
Mus musculus [10] = assay: Anti-seizure activity was evaluated by Neurologic toxicity (rotarod test) at dose 600 mg/kg after 0.5 hours; + denotes neurotoxicity; format: functional, organism-based; set-up: dose 600 mg/kg; outline: as §3
Mus musculus [11] = assay: Anti-seizure activity was evaluated by Maximal electroshock seizure (MES) test at dose 100 mg/kg after 0.5 hours; +++ denotes antiseizure activity; format: functional, organism-based; set-up: dose 100 mg/kg
Outline: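 Phase I screen in mice: ip injection at 30, 100, 300 and 600 mg/kg in 30% PEG 400 (0.01 mL/g). Test run 0.5 h and 4 h after dosing. 60-Hz AC, 50 mA, via corneal electrodes for 0.2 s. Protection means abolition of hind-leg tonic extension. Scored ++++ to + for activity at 30 to 600 mg/kg.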

Mus musculus [12] = assay: Median toxic dose was evaluated by […] through intraperitoneal administration; format: functional
Rattus norvegicus [13] = assay: Time to peak effect in Rats was evaluated by Maximal electroshock seizure (MES) test in hours by oral administration; format: functional
Outline: as §1, with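 “in rats. PTZ sc 85 mg/kg in mice, 70 mg/kg in rats. Toxicity by” for “in rats. Toxicity by”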

Rattus norvegicus [14] = assay: Median Effective dose was evaluated by Subcutaneous pentylenetetrazole seizure test in Rats by oral administration up to 800 mg/kg;d= no protection; format: functional, organism-based; set-up: dose 800 mg/kg
Outline: as §1, with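 “in rats. PTZ sc 85 mg/kg in mice, 70 mg/kg in rats. Toxicity by” for “in rats. Toxicity by”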

Mus musculus [15] = assay: Inhibition of seizures induced in mice by a convulsant dose of strychnine through ip administration; f=No protection up to 100 mg/kg; format: functional, organism-based; set-up: dose 100 mg/kg
Outline: (§5)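 Convulsant (bicuculline, picrotoxin, strychnine or PTZ) given at CD97 as a 0.5% solution. Observed 30 min (45 min for picrotoxin). PI uses ip mouse TD50.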

Mus musculus [16] = assay: Inhibition of picrotoxin-induced seizures in mice by ip administration at 55-100 mg/kg (g= Maximum 62.5% protection); format: functional, organism-based
Outline: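 Phase V differentiation in mice: test drug given ip at time of peak therapeutic effect, then the CD₉₇ of each convulsant (picrotoxin, bicuculline, strychnine) given ip as a 0.5% solution; observation 30 min for bicuculline and strychnine, 45 min for picrotoxin. Drug in 30% PEG 400, 0.01 mL/g. ED₅₀ with 95% confidence intervals from ≥3 points in the 10-90% protection range, groups of 6-12 mice.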

Rattus norvegicus [17] = assay: Median Effective dose was evaluated by Maximal electroshock seizure (MES) test in Rats by oral administration; format: functional
Mus musculus [18] = assay: Median Effective dose was evaluated by Maximal electroshock seizure (MES) test in mice by oral administration; format: functional
Mus musculus [19] = assay: Median Effective dose was evaluated by Subcutaneous pentylenetetrazole seizure test in mice by oral administration; c=No protection up to 300 mg/kg; format: functional, organism-based; set-up: dose 300 mg/kg
Outline: as §1, with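 “in rats. PTZ sc 85 mg/kg in mice, 70 mg/kg in rats. Toxicity by” for “in rats. Toxicity by”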

Mus musculus [20] = organism: Mus musculus; assay: Median hypnotic dose was evaluated by loss of righting reflex; format: functional
Mus musculus [21] = assay: Time to peak effect in mice was evaluated by Neurologic toxicity (rotarod test) in hours by oral administration; format: functional
Outline: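 Oral dosing in mice in 30% PEG 400 (0.01 mL/g). Neurologic deficit was scored by the rotorod ataxia test, and the time of peak effect was given in hours.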

Mus musculus [22] = assay: Inhibition of seizures induced in mice by a convulsant dose of up to 100 mg/kg; format: functional, organism-based; set-up: dose 100 mg/kg; outline: as §5
Mus musculus [23] = assay: […] was evaluated by Neurologic toxicity (rotarod test) in mice by oral administration; format: functional
Outline: as §1, with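 “in rats. PTZ sc 85 mg/kg in mice, 70 mg/kg in rats. Toxicity by” for “in rats. Toxicity by”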

Rattus norvegicus [24] = assay: […] was evaluated by […] by oral administration up to 3000 mg/kg; format: functional, organism-based; set-up: dose 3000 mg/kg
Mus musculus [25] = assay: Median lethal dose was evaluated by mortality after 24 hr through ip injection administration; format: functional
Outline: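 Mice were dosed ip in 30% PEG 400. Mortality was scored 24 h after injection in groups of eight. The 24-h LD₅₀ was derived as for the ED₅₀/TD₅₀, with 95% confidence intervals.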

Rattus norvegicus [26] = assay: Time to peak effect in Rats was evaluated by Neurologic toxicity (rotarod test) in hours by oral administration; format: functional
Mus musculus [27] = assay: Median effective dose was evaluated by subcutaneous pentylenetetrazole seizure test through up to 300 mg/kg; g=no protection up to 33 mg/kg; format: functional, organism-based
Mus musculus [28] = assay: Time to peak effect in mice was evaluated by Subcutaneous pentylenetetrazole seizure test in hours by oral administration; format: functional
Outline: as §1, with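 “in rats. PTZ sc 85 mg/kg in mice, 70 mg/kg in rats. Toxicity by” for “in rats. Toxicity by”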

Rattus norvegicus [29] = assay: Time to peak effect in Rats was evaluated by Subcutaneous pentylenetetrazole seizure test in hours by oral administration; format: functional
Outline: as §1, with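 “in rats. PTZ sc 85 mg/kg in mice, 70 mg/kg in rats. Toxicity by” for “in rats. Toxicity by”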

Mus musculus [30] = assay: Time to peak effect in mice was evaluated by Maximal electroshock seizure (MES) test in hours by oral administration; format: functional
Outline: as §1, with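 “in rats. PTZ sc 85 mg/kg in mice, 70 mg/kg in rats. Toxicity by” for “in rats. Toxicity by”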

**Q.** Which results are given for O=C(Cc1ccc(Br)cc1)NS(=O)(=O)C(F)(F)F?
**A.** PI (Rattus norvegicus [1]): 5.3; TPE (Mus musculus [2]): 2; Activity (Mus musculus [3]): Antiseizure activity; PI (Rattus norvegicus [4]): 13; Activity (Mus musculus [5]): Antiseizure activity; TPE (Mus musculus [6]): 4; Activity (Mus musculus [7]): Antiseizure activity; ED50 (Mus musculus [8]): 55 mg/kg; ED50 (Mus musculus [9]): 23 mg/kg; Activity (Mus musculus [10]): Antiseizure activity; Activity (Mus musculus [11]): Antiseizure activity; TD50 (Mus musculus [12]): 291 mg/kg

**Q.** What does the source list for O=C1NC(=O)C(c2ccccc2)(c2ccccc2)N1 [PHENYTOIN]?
**A.** TPE (Rattus norvegicus [13]): 4 h; ED50 (Rattus norvegicus [14]): inactive; TPE (Mus musculus [2]): 2; TPE (Mus musculus [6]): 2; ED50 (Mus musculus [15]): inactive; ED50 (Mus musculus [16]): Active; ED50 (Rattus norvegicus [17]): 30 mg/kg; ED50 (Mus musculus [18]): 9 mg/kg; ED50 (Mus musculus [19]): inactive; HD50 (Mus musculus [20]): 178 mg/kg; TPE (Mus musculus [21]): 2 h; ED50 (Mus musculus [22]): inactive; TD50 (Mus musculus [23]): 87 mg/kg; TD50 (Rattus norvegicus [24]): inactive; LD50 (Mus musculus [25]): 230 mg/kg; TPE (Rattus norvegicus [26]): 0.5 h; ED50 (Mus musculus [27]): inactive; TPE (Mus musculus [28]): 2 h; TPE (Rattus norvegicus [29]): 4 h; TPE (Mus musculus [30]): 2 h
